Bioassay records deposited in PubChem by several laboratories.
Only some compounds are listed: those with a hit (about 1.8% of all), similar ones and a draw of the others.
697 NFkB inh = inhibitors of PMA/ionomycin-induced NF-kB reporter, 697 cells, primary screen, B-cell NF-kB inhibitor project, cell-based, luminescence, uHTS; inhibition, % at 4 µM; 697 B-cell NF-kB luciferase reporter, 16 h; AID 435022, 2010; 330,000 compounds, 0.33% hits; in the data active means inhibition above about 35%
Jurkat NFkB inh = inhibitors of induced NF-kB luciferase reporter, primary screen, TCR NF-kB activation inhibitor project, cell-based, luminescence, uHTS. Jurkat, PMA/ionomycin-induced NF-kB luciferase reporter. inhibition, % at 4 µM. 330,000 compounds, 0.53% hits. AID 435003, 2010; in the data active means inhibition above about 50%
Gli-Sufu block = Gli-Sufu pathway antagonists, primary screen, luciferase luminescence, Sufu-KO-LIGHT cells, uHTS. Sufu-KO-LIGHT fibroblasts, Gli luciferase reporter luminescence. inhibition, % at 5 µM. 340,000 compounds, 0.74% hits. AID 588413, 2011;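 active means inhibition above about 55%, limit read from the data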
GalR3 antag = GalR3 antagonists in HEK293 cells, primary screen, cell-based, fluorescence readout | Galanin receptor type 3 (Homo sapiens), O60755 | HEK293 GalR3-CNG cAMP membrane potential fluorescence; galR3 body fused to GalR1 C-terminus | inhibition, % at 3 µM | 360,000 compounds, 0.44% hits;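 active means inhibition above the screen-wide average plus 3 SD, cut at about 13% in these data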;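 further: forskolin and galanin both at EC90 stimulate the cells; cAMP rise reported by CNG channel membrane potential dye signal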
Target sequence (O60755 1-299 limits assumed): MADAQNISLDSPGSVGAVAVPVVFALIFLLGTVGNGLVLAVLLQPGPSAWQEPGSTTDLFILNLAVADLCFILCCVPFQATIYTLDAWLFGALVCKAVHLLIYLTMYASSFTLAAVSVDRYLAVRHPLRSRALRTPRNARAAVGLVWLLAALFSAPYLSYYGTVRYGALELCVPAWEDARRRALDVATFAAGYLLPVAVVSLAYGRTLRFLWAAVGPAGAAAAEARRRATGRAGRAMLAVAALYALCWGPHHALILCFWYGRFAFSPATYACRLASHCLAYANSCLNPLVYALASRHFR
NR2E3 ag-1 = NR2E3 agonists in two-hybrid cells, primary screen, cell-based, luminescence, CHO-S, Gal4-NCOR/VP16-NR2E3 | Photoreceptor-specific nuclear receptor (Homo sapiens), Q9Y5X4 | luciferase | inhibition of corepressor binding, % at 3.98 µM | 360,000 compounds, 0.35% hits;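 active means inhibition above the mean of all tested compounds plus 3 SD, cut at about 70% in these data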;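 further: higher means lower luciferase signal from less NR2E3 corepressor binding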
NR2E3 ag-2 = inhibitors of NR2E3-RetCOR corepressor binding, primary screen, NR2E3 agonist project, biochemical, TR-FRET, GST-NR2E3, biotin-RetCOR; inhibition of corepressor binding, % at 4.78 µM; 1536-well; 320,000 compounds, 0.12% hits; AID 2300, 2010;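 active means percent inhibition above the cutoff of mean plus 3 SD of all tested compounds, set per screening campaign, cut at about 20% in these data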
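Material: NR2E3–RetCOR corepressor complex / Incubation: Compound–protein incubation for 5 h at 4 °C / Dosing: compound at 4.8 µM, single dose / Detection: time-resolved FRET / Benchmarks: high control biotin, low control 0.6% DMSO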
Jurkat NFkB conf = PMA/ionomycin-induced NF-kB reporter inhibitors, Jurkat retest, confirmation, T-cell NF-kB inhibitor project, cell-based, luminescence, single concentration | shares compounds with Jurkat NFkB inh | inhibition, % at 4 µM | 2,700 compounds, 27% hits | Jurkat NF-kB luciferase, 16 h | AID 435020, 2010;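 active means inhibition reaching about 45% at 4 µM in either replicate, limit read from the data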
Numbers stand for hits; . = inactive; / = no result given.

SMILES | 697 NFkB inh | Jurkat NFkB inh | Gli-Sufu block | GalR3 antag | NR2E3 ag-1 | NR2E3 ag-2 | Jurkat NFkB conf
O=C(N[C@H](C(=O)N1CCC[C@H]1C(=O)NCc1ccccc1)C1CCCCC1)c1ccc(Cl)cc1Cl | / | / | / | . | / | / | /
Cc1ccc(OCc2ccc(Br)cc2)c([N+](=O)[O-])n1 | . | . | / | . | / | . | .
COc1ccc2nc(NC(=O)c3cc(C)oc3C)sc2c1 | . | . | . | . | . | . | /
COC(=O)C1=C(C)N(Cc2ccccc2C(F)(F)F)C(=NCC2CC2)NC1c1ccc(F)cc1 (configuration not stated) | / | / | / | . | / | / | /
CC(C(=O)Nc1ccccc1F)N1CCN(S(=O)(=O)c2ccc(C(F)(F)F)cc2)CC1 (configuration not stated) | . | . | . | . | . | / | /
COc1cc(-c2noc(C)c2-c2ccc3[nH]ccc3c2)cc(OC)c1OC | . | 65 | . | / | . | . | 51
O=C(C1=C(O)C(=O)N(CCN2CCOCC2)C1c1ccc([N+](=O)[O-])cc1)c1cc2ccccc2o1 (configuration not stated) | . | . | . | / | . | . | /
Nc1[nH]c(C(=O)c2ccccc2)c(-c2ccc(Cl)cc2)c1C(=O)c1c[nH]c2ccccc12 | / | / | / | . | / | / | /
CCOc1ccc(CNC(=O)C2CCN(c3nnc(C)c4c(C)n(-c5ccc(C)cc5)nc34)CC2)cc1 | . | . | . | . | . | . | /
CC1CC(C)CN(S(=O)(=O)c2ccc(NC(=O)c3ccc(=O)[nH]c3)cc2)C1 (configuration not stated) | . | 54 | . | . | . | . | 49
Cn1nc([N+](=O)[O-])nc1Sc1nnc(-c2ccccc2)o1 | . | 74 | . | . | . | . | 70
COc1cc2c(cc1NC(=O)CCC(=O)O)oc1ccccc12 | . | . | . | . | . | . | /
CC1CCN(C(=O)c2ncn3c2C(=O)NC[C@H]3C)CC1 | / | / | / | . | / | / | /
COc1ccc(OC)c(C2C(C(=O)c3ccc(C)o3)=C(O)C(=O)N2c2cc(C)on2)c1 (configuration not stated) | . | . | . | . | . | . | /
O=C1CCCCC1CCS(=O)(=O)NCc1ccccc1 (configuration not stated) | / | / | / | . | / | / | /
COC(=O)c1cc2c(c3c4cc(F)ccc4n(S(=O)(=O)c4ccc(C)cc4)c13)C(=O)N(Cc1ccccc1OC)C2 | / | / | / | . | / | / | /
CCCSc1nnc(NC(=O)CCc2ccccc2)s1 | . | . | . | . | . | . | /
CC(C)c1[nH]nc2c1C(c1ccccc1)N(Cc1ccccc1)C2=O (configuration not stated) | / | / | / | . | / | / | /
Cc1ccccc1-n1cnc2cc(NCc3cccs3)ccc21 | . | . | . | . | . | . | /
COC(=O)[C@]12C[C@H](CC(=O)NCCCCc3ccccc3)C(=O)N(Cc3ccccc3)C1=C[C@H](C1CCCC1)O[C@@H]2C | / | / | / | . | / | / | /
COC(=O)[C@]12C[C@H](CC(=O)NCCCN3CCCC3=O)C(=O)N(CCC3=CCCCC3)C1=C[C@H](COCc1ccccc1)O[C@@H]2C | / | / | / | . | / | / | /
O=C(CSc1nnc(Cn2nnc3ccccc32)o1)Nc1cccc(Cl)c1 | . | . | . | . | . | . | /
COc1ccc(S(=O)(=O)Nc2cccc(-c3ccc4nncn4n3)c2)cc1F | . | 58 | . | . | . | . | 50
Cn1c(/C=C/c2ccccc2[N+](=O)[O-])nc2ccccc2c1=O | . | . | . | . | . | / | /
COC(=O)c1ccccc1NC(=O)Nc1cc(C)ccn1 | . | . | . | . | . | . | /
SMILES | 697 NFkB inh | Jurkat NFkB inh | Gli-Sufu block | GalR3 antag | NR2E3 ag-1 | NR2E3 ag-2 | Jurkat NFkB conf
COc1ccc(C2CC(=O)C(c3ccc(F)cc3)=CN2Cc2ccccc2)cc1 (configuration not stated) | / | / | / | . | / | / | /
COC(=O)[C@]12C[C@H](CC(=O)NCCCN3CCCC3=O)C(=O)N(Cc3ccccc3)C1=C[C@H](C(C)C)O[C@@H]2C1CC1 | / | / | / | . | / | / | /
N#C/C(=C\c1ccc(OCc2ccc(C(=O)O)cc2)cc1)C(=O)N1CCOCC1 | . | 66 | . | . | . | . | 60
CCC(C)C(NC(=O)c1ccccc1NC(=O)c1ccc(OC)cc1)C(=O)NCc1ccco1 (configuration not stated) | . | . | . | . | . | . | /
CCc1ccc2oc(-c3ccc(OC)cc3)cc(=Nc3c(C)n(C)n(-c4ccccc4)c3=O)c2c1 | . | . | . | . | . | . | .
Cc1cccc(NS(=O)(=O)c2cccc3nsnc23)c1 | . | . | . | . | . | . | /
c1ccc(-c2cc(-c3ccccc3)on2)cc1 | . | . | . | . | . | . | .
CC(C)[C@H](NC(=O)c1ccc(Cl)cc1Cl)C(=O)N1CCC[C@H]1C(=O)NCc1ccccc1 | / | / | / | . | / | / | /
CC(NCc1ccc(-c2ccccc2)cc1)C(O)c1ccccc1 (configuration not stated) | . | 55 | . | . | . | . | .
COc1ccc(-c2cc(=Nc3ccc(C(=O)O)cc3)c3cc(C)ccc3o2)cc1 | . | . | . | . | . | . | .
N#Cc1cc2cc3c(cc2nc1SCC(=O)OC1CCCCC1)OCO3 | . | . | . | . | . | . | /
Cc1ccccc1N1C(=O)C(Cl)=C(N2CCCCCC2)C1=O | . | . | . | . | . | . | /
N#Cc1ccc(C(=O)Nc2ccc3ccccc3c2)cc1 | . | . | . | . | . | . | .
CC1(C)CC(=O)C(Sc2ccccc2[N+](=O)[O-])=C(O)C1 | . | . | . | . | . | . | /
O=C(c1ccc(F)cc1)C(CN1CCOCC1)c1ccccc1 (configuration not stated) | . | 53 | . | . | . | . | .
NC(N)=N/N=C/c1ccc(OCc2ccccc2Cl)cc1 | . | 63 | . | . | . | . | .
Cc1ccc(NC(=O)CSc2nc3ccccc3c3nc4ccccc4n23)cc1 | . | 73 | . | . | . | . | .
O=C(NCC(c1ccco1)N1CCc2ccccc21)C(=O)Nc1ccc(F)cc1F (configuration not stated) | . | 60 | . | . | . | . | .
COC(=O)C1=C(C)N(C)C(=NCc2ccccc2)NC1c1cccc(Cl)c1 (configuration not stated) | / | / | / | . | / | / | /
CN1CCN(c2ccc(NC(=O)c3ccc4ccccc4c3)cc2)CC1 | . | . | . | . | . | . | .
C[C@@H]1CCCCO[C@H](CN(C)S(=O)(=O)c2cn(C)cn2)[C@@H](C)CN([C@H](C)CO)C(=O)c2cc(NC(=O)CCCN(C)C)ccc2O1 | / | / | / | . | / | / | /
COc1cc(NC(=O)[C@@H](Cc2ccccc2)NC(=O)[C@H]2O[C@@H](n3ccc(=O)[nH]c3=O)[C@H](O)[C@@H]2O)cc(OC)c1OC | / | / | / | . | / | / | /
O=C(N/N=C/c1cn(-c2ccccc2)nc1-c1cc2ccccc2o1)c1ccncc1 | . | . | . | . | . | . | .
